Results from ChEMBL document CHEMBL4334486 (J Med Chem, 2019).
The source made the active and inactive calls. The rule behind the calls is not given here.

Columns and labels:
Pseudomonas aeruginosa [1] = assay: Antibiofilm activity against Pseudomonas aeruginosa PAO1 assessed as inhibition of biofilm formation incubated for 24 to 25 hrs at 50 uM by WST8 dye based Diggle-protocol method relative to control; assay type: functional
In short: (§1)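 Modified Diggle microtiter method. Medium is 0.25% (w/v) nutrient broth no. 2 containing compound. PAO1 is grown overnight in LB, washed, and inoculated normalized to OD600 of 1. Plates are incubated humid for 24−25 h at 37 °C and washed twice with water. Wells are then stained for 3 h at 37 °C with 0.5 mM WST-8 plus 20 μM phenazine ethosulfate. Supernatant absorbance is read at 450 nm to give viable biofilm cells.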

Pseudomonas aeruginosa [2] = assay: Antibiofilm activity against Pseudomonas aeruginosa PAO1 assessed as inhibition of biofilm formation incubated for 24 to 25 hrs at 20 uM by WST8 dye based Diggle-protocol method relative to control; assay type: functional; in short: as §1
Pseudomonas aeruginosa [3] = assay: Antibiofilm activity against Pseudomonas aeruginosa PAO1 assessed as inhibition of biofilm formation incubated for 24 to 25 hrs at 20 uM in presence of sub-inhibitory concentration of tobramycin by WST8 dye based Diggle-protocol method relative to control; assay type: functional, organism-based
In short: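 Diggle WST-8 biofilm method. PAO1 in 0.25% nutrient broth is exposed to compound at 20 μM mixed with tobramycin at 0.1 μM (subinhibitory). Incubation is 24−25 h at 37 °C. Washed wells are stained 3 h with 0.5 mM WST-8 and 20 μM phenazine ethosulfate. A450 of the supernatant is read.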

Pseudomonas aeruginosa [4] = assay: Antibiofilm activity against Pseudomonas aeruginosa PAO1 assessed as inhibition of biofilm formation incubated for 8 hrs at 20 uM by crystal violet based O'Toole method relative to control; assay type: functional; details: PAO1, 8 h
In short: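 O'Toole biofilm assay. PAO1 is grown in M63 minimal medium with 0.4% arginine and 1 mM MgSO4. Compound at 20 μM, or an equal volume of water as vehicle control, is added at inoculation. Incubation is 8 h at 37 °C. Growth is read at 550 nm on removed medium. Biofilm is stained with 0.1% crystal violet and quantified.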

Pseudomonas aeruginosa [5] = assay: Antimicrobial activity against Pseudomonas aeruginosa PAO1 assessed as inhibition of bacterial growth under Mueller-Hinton conditions without iron supplementation; assay type: functional
In short: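 Ciprofloxacin and deferoxamine serve as controls. MIC is taken as the highest dilution with visually clear wells.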

Pseudomonas aeruginosa [6] = assay: Antimicrobial activity against siderophore-producing Pseudomonas aeruginosa PAO1 assessed as inhibition of bacterial growth at 0.125 to 128 ug/mL under iron-supplemented succinate minimal medium in the presence of 50 uM of FeCl3; assay type: functional, organism-based
In short: (§2)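 Succinate minimal medium with FeCl3 at 8 μg/mL (50 μM), inoculated with the strain at 0.5 McFarland. Compound is added from 2-fold DMSO dilutions; DMSO alone is the growth control. Incubation is 24 h. OD600 gives growth, with cell-free baselines. Runs are at least duplicate, mean + SD; Mann−Whitney test, p<0.05.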

Pseudomonas aeruginosa [7] = assay: Toxicity in Pseudomonas aeruginosa PAO1 incubated for 24 to 25 hrs at 20 uM in presence of sub-inhibitory concentration of tobramycin by WST8 dye based Diggle-protocol method relative to control; assay type: organism-based; details: in vivo
[8] = Toxicity in human CFBEdeltaF cells isolated from CF patient at 20 uM incubated for 24 hrs by LDH assay; assay type: cell-based
In short: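 CF bronchial epithelial CFBEΔF monolayers are treated with compound at 20 μM (water vehicle control) for 24 h. Cytotoxicity is measured as LDH released into the medium. Triton is the lysis reference.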

Pseudomonas aeruginosa [9] = assay: Induction of fluorescent pyoverdine-1 siderophore production in siderophore-producing Pseudomonas aeruginosa PAO1 at 0.125 to 128 ug/mL incubated for 24 hrs under iron-supplemented succinate minimal medium in the presence of 50 uM of FeCl3; assay type: functional, organism-based
In short: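 PAO1 in succinate minimal medium with 8 μg/mL (50 μM) FeCl3, compound from DMSO dilutions. Plates are incubated 24 h at 35 °C. Iron-free pyoverdine is read by absorbance at 405 nm and by fluorescence (excitation 400 nm, emission 447 nm), with cell-free baselines. Runs are in duplicate at least twice, mean + SD.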

[10] = biological target: Fucose-binding lectin PA-IIL (Pseudomonas aeruginosa (strain ATCC 15692 / DSM 22644 / CIP 104116 / JCM14847 / LMG 12228 / 1C / PRS 101 / PAO1)) (UniProt Q9HYN5); assay: Potency index, ratio of IC50 for Me-alpha-D-mannoside to IC50 for test compound for inhibition of Pseudomonas aeruginosa LecB by fluorescence polarization assay
Sequence of Fucose-binding lectin PA-IIL (Pseudomonas aeruginosa (strain ATCC 15692 / DSM 22644 / CIP 104116 / JCM14847 / LMG 12228 / 1C / PRS 101 / PAO1)) (Q9HYN5 as listed by the source): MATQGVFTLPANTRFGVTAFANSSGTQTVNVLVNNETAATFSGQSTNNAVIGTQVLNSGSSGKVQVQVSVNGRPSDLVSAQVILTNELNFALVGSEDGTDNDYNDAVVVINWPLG

[11] = biological target: Fucose-binding lectin PA-IIL (Pseudomonas aeruginosa (strain ATCC 15692 / DSM 22644 / CIP 104116 / JCM14847 / LMG 12228 / 1C / PRS 101 / PAO1), UniProt Q9HYN5); assay: Inhibition of Pseudomonas aeruginosa LecB by fluorescence polarization assay
Sequence of Fucose-binding lectin PA-IIL (Q9HYN5 whole entry): as the sequence (Q9HYN5 as listed by the source) above

Pseudomonas aeruginosa [12] = assay: Antimicrobial activity against siderophore-deficient Pseudomonas aeruginosa PAD07 in siderophore-deficient PAD07 assessed as inhibition of bacterial growth at 0.0625 to 128 ug/mL incubated for 24 hrs under iron-supplemented succinate minimal medium in the presence of 50 uM of FeCl3; assay type: functional, organism-based; in short: as §2
Pseudomonas aeruginosa [13] = assay: Antibiofilm activity against Pseudomonas aeruginosa PAO1 assessed as inhibition of biofilm formation incubated for 8 hrs at 20 uM by crystal violet based O'Toole method relative to control
[14] = biological target: Fucose-binding lectin PA-IIL (Pseudomonas aeruginosa (strain ATCC 15692 / DSM 22644 / CIP 104116 / JCM14847 / LMG 12228 / 1C / PRS 101 / PAO1)) (UniProt Q9HYN5); assay: Potency index, ratio of IC50 for Me-alpha-L-fucoside to IC50 for test compound for inhibition of Pseudomonas aeruginosa LecB by fluorescence polarization assay
Pseudomonas aeruginosa [15] = assay: Antimicrobial activity against Pseudomonas aeruginosa PAO1 assessed as inhibition of planktonic cells growth at >0.15 uM incubated for 24 to 25 hrs; assay type: functional, organism-based
In short: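 PAO1 inoculum from overnight LB culture, washed in 0.25% (w/v) nutrient broth no. 2, normalized to OD600 1 and added to the same broth containing the test compound. Incubation was 24−25 h at 37 °C in a humid environment. Planktonic growth was read from the supernatant: it was regrown in LB at 37 °C for 7−8 h and OD600 was compared with no-supernatant, or CFU were plated on LB agar.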

Row | SMILES | inhibition at 20 µM (Pseudomonas aeruginosa [4]) | MIC (Pseudomonas aeruginosa [5]) | Activity (Pseudomonas aeruginosa [6]) | Activity [8] | Activity (Pseudomonas aeruginosa [9]) | IC50 [11] | further results
1 | CC(C)(C)c1cc2c(OCCCn3cc(CN(O)C(=O)CCCCCn4cc(CO[C@H]5O[C@H](CO)[C@@H](O)[C@H](O)[C@@H]5O)nn4)nn3)c(c1)Cc1cc(C(C)(C)C)cc(c1OCCCn1cc(CN(O)C(=O)CCCCCn3cc(CO[C@H]4O[C@H](CO)[C@@H](O)[C@H](O)[C@@H]4O)nn3)nn1)Cc1cc(C(C)(C)C)cc(c1OCCCn1cc(CN(O)C(=O)CCCCCn3cc(CO[C@H]4O[C@H](CO)[C@@H](O)[C@H](O)[C@@H]4O)nn3)nn1)Cc1cc(C(C)(C)C)cc(c1OCCCn1cc(CN(O)C(=O)CCCCCn3cc(CO[C@H]4O[C@H](CO)[C@@H](O)[C@H](O)[C@@H]4O)nn3)nn1)C2 | 84% | > 512 µg/mL | inactive | Non-Toxic | Dose-dependent effect | 664 nM | inhibition at 50 µM (Pseudomonas aeruginosa [1]): 70%; inhibition at 20 µM (Pseudomonas aeruginosa [2]): 83%; inhibition (Pseudomonas aeruginosa [3]): Active; Activity (Pseudomonas aeruginosa [7]): Non-Toxic; Ratio IC50 [10]: 236
2 | C[C@@H]1O[C@@H](OCc2cn(CCCCCC(=O)NOCc3ccccc3)nn2)[C@@H](O)[C@H](O)[C@@H]1O | – | – | – | – | – | 500 nM | –
3 | O=C(CCCCCn1cc(CO[C@H]2O[C@H](CO)[C@@H](O)[C@H](O)[C@@H]2O)nn1)NOCc1ccccc1 | – | – | – | – | – | 146000 nM | –
4 | C[C@@H]1O[C@@H](OCc2cn(CCCCCC(=O)N(O)Cc3cn(CCCOc4c5cc(C(C)(C)C)cc4Cc4cc(C(C)(C)C)cc(c4OCCCn4cc(CN(O)C(=O)CCCCCn6cc(CO[C@@H]7O[C@@H](C)[C@@H](O)[C@@H](O)[C@@H]7O)nn6)nn4)Cc4cc(C(C)(C)C)cc(c4OCCCn4cc(CN(O)C(=O)CCCCCn6cc(CO[C@@H]7O[C@@H](C)[C@@H](O)[C@@H](O)[C@@H]7O)nn6)nn4)Cc4cc(C(C)(C)C)cc(c4OCCCn4cc(CN(O)C(=O)CCCCCn6cc(CO[C@@H]7O[C@@H](C)[C@@H](O)[C@@H](O)[C@@H]7O)nn6)nn4)C5)nn3)nn2)[C@@H](O)[C@H](O)[C@@H]1O | 72% | > 512 µg/mL | inactive | Non-Toxic | Dose-dependent effect | 249 nM | inhibition (Pseudomonas aeruginosa [1]): inactive; Activity (Pseudomonas aeruginosa [12]): inactive; inhibition (Pseudomonas aeruginosa [13]): inactive; Ratio IC50 [14]: 3.37
5 | NC[C@H]1O[C@H](O[C@H]2[C@H](O)[C@@H](O[C@H]3O[C@H](CO)[C@@H](O)[C@H](N)[C@H]3O)[C@H](N)C[C@@H]2N)[C@H](N)C[C@@H]1O | – | – | – | – | – | – | Activity (Pseudomonas aeruginosa [15]): Active
6 | CC(C)(C)c1cc2c(OCCCn3cc(CN(O)C(=O)CCCCCn4cc(CO[C@H]5O[C@H](CO)[C@@H](O)[C@H](O)[C@H]5O)nn4)nn3)c(c1)Cc1cc(C(C)(C)C)cc(c1OCCCn1cc(CN(O)C(=O)CCCCCn3cc(CO[C@H]4O[C@H](CO)[C@@H](O)[C@H](O)[C@H]4O)nn3)nn1)Cc1cc(C(C)(C)C)cc(c1OCCCn1cc(CN(O)C(=O)CCCCCn3cc(CO[C@H]4O[C@H](CO)[C@@H](O)[C@H](O)[C@H]4O)nn3)nn1)Cc1cc(C(C)(C)C)cc(c1OCCCn1cc(CN(O)C(=O)CCCCCn3cc(CO[C@H]4O[C@H](CO)[C@@H](O)[C@H](O)[C@H]4O)nn3)nn1)C2 | 92% | – | – | Non-Toxic | – | – | –
